Results reported in ChEMBL document CHEMBL1777764, “Synthesis and evaluation of 1-(1H-indol-3-yl)ethanamine derivatives as new antibacterial agents” (Bioorg Med Chem, 2011).

How the values were obtained:
Type in all cases: functional
Streptococcus pneumoniae [1] = experiment: Antibacterial activity against Streptococcus pneumoniae ATCC 49619 after 18 hrs by broth microdilution method; settings: ATCC 49619, 18 h
Outline: (§1)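 MIC by broth microdilution per ISO 20776-1:2006 and CLSI M07-A8. Inoculum 10^6 cfu/ml in Mueller-Hinton broth […]. Compound serially diluted, final 2 to 128 ug/ml, duplicate rows, no-drug growth control. Read after 18 h at 37 °C as lowest concentration fully inhibiting visible growth. At least two experiments.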

Staphylococcus aureus [2] = experiment: Antibacterial activity against methicillin-resistant Staphylococcus aureus CIP 65.25 after 18 hrs by broth microdilution method; settings: CIP 65.25, 18 h
Outline: (§2)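 Broth microdilution following ISO 20776-1:2006 and CLSI M07-A8, in Mueller-Hinton broth. Inoculum was 10^6 cfu/ml, with compound serial dilutions spanning 2 to 128 ug/ml and a compound-free growth control well. Plates were incubated 18 h at 37 °C. MIC was the lowest concentration giving complete inhibition of visible growth. Each compound was tested at least twice.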

[3] = system: Staphylococcus epidermidis; experiment: Antibacterial activity against Staphylococcus epidermidis CIP 103627 after 18 hrs by broth microdilution method; settings: CIP 103627, 18 h
Outline: (§3)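 MIC by broth microdilution per ISO 20776-1:2006 and CLSI M07-A8. Inoculum 10^6 cfu/ml in Mueller-Hinton broth with compound serially diluted, final concentrations 2 to 128 ug/ml, duplicate rows, no-drug growth control. Incubation 18 h at 37 °C. MIC taken as lowest concentration giving complete inhibition of visible growth. Each compound tested at least twice.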

Staphylococcus aureus [4] = experiment: Antibacterial activity against vancomycin intermediate Staphylococcus aureus […] after 18 hrs by broth microdilution method; outline: as §2
Staphylococcus aureus [5] = experiment: Antibacterial activity against Staphylococcus aureus ATCC 6538 after 18 hrs by broth microdilution method; settings: ATCC 6538, 18 h; outline: as §3
Streptococcus pneumoniae [6] = experiment: Antibacterial activity against Streptococcus pneumoniae ATCC 6303 after 18 hrs by broth microdilution method; settings: ATCC 6303, 18 h; outline: as §1
Staphylococcus aureus [7] = experiment: Antibacterial activity against Staphylococcus aureus ATCC 25923 after 18 hrs by broth microdilution method; settings: ATCC 25923, 18 h; outline: as §3
Staphylococcus aureus [8] = experiment: Antibacterial activity against methicillin-resistant Staphylococcus aureus ATCC 33592 after 18 hrs by broth microdilution method; settings: ATCC 33592, 18 h; outline: as §2
Staphylococcus aureus [9] = experiment: Antibacterial activity against Staphylococcus aureus ATCC 29213 after 18 hrs by broth microdilution method; settings: ATCC 29213, 18 h; outline: as §3
Staphylococcus aureus [10] = experiment: Antibacterial activity against Staphylococcus aureus CIP 65.6 after 18 hrs by broth microdilution method; settings: CIP 65.6, 18 h; outline: as §3
Staphylococcus aureus [11] = experiment: Antibacterial activity against Staphylococcus aureus ATCC 9144 after 18 hrs by broth microdilution method; settings: ATCC 9144, 18 h; outline: as §3
Staphylococcus aureus [12] = experiment: Antibacterial activity against Staphylococcus aureus CIP 103428 after 18 hrs by broth microdilution method; settings: CIP 103428, 18 h; outline: as §3
[13] = system: Staphylococcus epidermidis; experiment: Antibacterial activity against Staphylococcus epidermidis ATCC 12228 after 18 hrs by broth microdilution method; settings: ATCC 12228, 18 h; outline: as §3
[14] = system: Staphylococcus epidermidis; experiment: Antibacterial activity against Staphylococcus epidermidis CIP 81.55 after 18 hrs by broth microdilution method; settings: CIP 81.55, 18 h; outline: as §3

Measured: MIC

CC(c1c[nH]c2ccc(I)cc12)N(O)Cc1ccccc1 (stereo not given)
> 128 µg/mL: all assays above

CC(C)(C)OC(=O)NCC(NO)c1c[nH]c2ccc(I)cc12 (stereo not given)
32 µg/mL: Staphylococcus aureus [5] | Staphylococcus aureus [7] | Staphylococcus aureus [9] | Staphylococcus aureus [10] | Staphylococcus aureus [11] | Staphylococcus aureus [12]
64 µg/mL: [3] | [13] | [14]

CC(C)(C)OC(=O)NCC(NO)c1c[nH]c2ccc(Cl)cc12 (stereo not given)
not listed: Streptococcus pneumoniae [1] | Staphylococcus aureus [2] | Staphylococcus aureus [4] | Streptococcus pneumoniae [6] | Staphylococcus aureus [8]
64 µg/mL: all other assays above

CC(C)(C)OC(=O)NCC(NO)c1c[nH]c2ccc(Br)cc12 (stereo not given)
64 µg/mL: [3] | [13] | [14]
32 µg/mL: Staphylococcus aureus [5] | Staphylococcus aureus [7] | Staphylococcus aureus [9] | Staphylococcus aureus [10] | Staphylococcus aureus [11] | Staphylococcus aureus [12]

CC(C)(C)OC(=O)NCC(NO)c1c[nH]c2cc(Cl)ccc12 (stereo not given)
> 128 µg/mL: [3] | [13] | [14]
128 µg/mL: Staphylococcus aureus [5] | Staphylococcus aureus [7] | Staphylococcus aureus [9] | Staphylococcus aureus [10] | Staphylococcus aureus [11] | Staphylococcus aureus [12]

CC(C)CC(c1c[nH]c2ccc(F)cc12)N(O)Cc1ccccc1 (stereo not given)
128 µg/mL: Streptococcus pneumoniae [1] | Staphylococcus aureus [2] | Staphylococcus aureus [4] | Streptococcus pneumoniae [6] | Staphylococcus aureus [8]
64 µg/mL: all other assays above

CC(C)(C)OC(=O)NCC(NO)c1c[nH]c2ccccc12 (stereo not given)
not listed: Streptococcus pneumoniae [1] | Staphylococcus aureus [2] | Staphylococcus aureus [4] | Streptococcus pneumoniae [6] | Staphylococcus aureus [8]
> 128 µg/mL: all other assays above

CC(C)(C)OC(=O)NCC(NO)c1c[nH]c2cc(F)ccc12 (stereo not given)
not listed: Streptococcus pneumoniae [1] | Staphylococcus aureus [2] | Staphylococcus aureus [4] | Streptococcus pneumoniae [6] | Staphylococcus aureus [8]
> 128 µg/mL: all other assays above

CC(c1c[nH]c2ccc(Cl)cc12)N(O)Cc1ccccc1 (stereo not given)
> 128 µg/mL: all assays above

CC(C)(C)OC(=O)NCC(NO)c1c[nH]c2cccc(Br)c12 (stereo not given)
not listed: Streptococcus pneumoniae [1] | Staphylococcus aureus [2] | Staphylococcus aureus [4] | Streptococcus pneumoniae [6] | Staphylococcus aureus [8]
128 µg/mL: all other assays above

CC(C)(C)OC(=O)NCC(c1c[nH]c2ccc(F)cc12)N(O)Cc1ccccc1 (stereo not given)
> 128 µg/mL: all assays above

CC(C)CC(c1c[nH]c2ccc(Cl)cc12)N(O)Cc1ccccc1 (stereo not given)
> 128 µg/mL: all assays above

CC(c1c[nH]c2ccc(Br)cc12)N(O)Cc1ccccc1 (stereo not given)
> 128 µg/mL: all assays above

CC(C)CC(c1c[nH]c2ccc(I)cc12)N(O)Cc1ccccc1 (stereo not given)
> 128 µg/mL: all assays above

CC(C)(C)OC(=O)NCC(c1c[nH]c2cc(F)ccc12)N(O)Cc1ccccc1 (stereo not given)
> 128 µg/mL: all assays above

CC(NO)c1c[nH]c2ccccc12 (stereo not given)
128 µg/mL: Staphylococcus aureus [5] | Staphylococcus aureus [7] | Staphylococcus aureus [9] | Staphylococcus aureus [10] | Staphylococcus aureus [11] | Staphylococcus aureus [12]
64 µg/mL: [3] | [13] | [14]

CC(c1c[nH]c2ccccc12)N(O)Cc1ccccc1 (stereo not given)
64 µg/mL: [3] | [13] | [14]
128 µg/mL: Staphylococcus aureus [5] | Staphylococcus aureus [7] | Staphylococcus aureus [9] | Staphylococcus aureus [10] | Staphylococcus aureus [11] | Staphylococcus aureus [12]

CC(C)(C)OC(=O)NCC(c1c[nH]c2ccccc12)N(O)Cc1ccccc1 (stereo not given)
> 128 µg/mL: all assays above

CC(c1c[nH]c2ccc(F)cc12)N(O)Cc1ccccc1 (stereo not given)
> 128 µg/mL: all assays above

CC(C)(C)OC(=O)NCC(NO)c1c[nH]c2ccc(F)cc12 (stereo not given)
not listed: Streptococcus pneumoniae [1] | Staphylococcus aureus [2] | Staphylococcus aureus [4] | Streptococcus pneumoniae [6] | Staphylococcus aureus [8]
> 128 µg/mL: all other assays above

CC(C)(C)OC(=O)NCC(c1c[nH]c2cccc(Br)c12)N(O)Cc1ccccc1 (stereo not given)
> 128 µg/mL: all assays above

CC(C)(C)OC(=O)NCC(NO)c1c[nH]c2cc(Br)ccc12 (stereo not given)
not listed: Streptococcus pneumoniae [1] | Staphylococcus aureus [2] | Staphylococcus aureus [4] | Streptococcus pneumoniae [6] | Staphylococcus aureus [8]
64 µg/mL: all other assays above

CC(C)CC(c1c[nH]c2ccc(Br)cc12)N(O)Cc1ccccc1 (stereo not given)
> 128 µg/mL: all assays above

CC(NO)c1c[nH]c2ccc(F)cc12 (stereo not given)
not listed: Streptococcus pneumoniae [1] | Staphylococcus aureus [2] | Staphylococcus aureus [4] | Streptococcus pneumoniae [6] | Staphylococcus aureus [8]
64 µg/mL: all other assays above

CC(NO)c1c[nH]c2ccc(Br)cc12 (stereo not given)
not listed: Streptococcus pneumoniae [1] | Staphylococcus aureus [2] | Staphylococcus aureus [4] | Streptococcus pneumoniae [6] | Staphylococcus aureus [8]
64 µg/mL: all other assays above
